Compound activity deposited in PubChem BioAssay by several laboratories.
Arbovirus anti – arbovirus infection inhibition; arbovirus infection cell-based antiviral screen; inhibition, % at 10 µM; 200,000 compounds, 0.37% hits; in the data active means inhibition above about 30%
CHOP inh – CHOP inhibition in unfolded protein response | CHO-K1 CHOP-promoter luciferase, tunicamycin-induced, 15-18 h | inhibition, % at 10 µM | 220,000 compounds, 3.8% hits;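 active means compounds that reduced the stress-induced luciferase reporter signal by more than about 70% of percent inhibition, limit read from the data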
PKD1 inh – inhibitors of human PKD1 kinase; Q15139; PKD1 kinase fluorescence polarization assay; inhibition, % (concentration not given with the values); 200,000 compounds, 0.056% hits; AID 797
Target sequence (Q15139 whole entry, looked up): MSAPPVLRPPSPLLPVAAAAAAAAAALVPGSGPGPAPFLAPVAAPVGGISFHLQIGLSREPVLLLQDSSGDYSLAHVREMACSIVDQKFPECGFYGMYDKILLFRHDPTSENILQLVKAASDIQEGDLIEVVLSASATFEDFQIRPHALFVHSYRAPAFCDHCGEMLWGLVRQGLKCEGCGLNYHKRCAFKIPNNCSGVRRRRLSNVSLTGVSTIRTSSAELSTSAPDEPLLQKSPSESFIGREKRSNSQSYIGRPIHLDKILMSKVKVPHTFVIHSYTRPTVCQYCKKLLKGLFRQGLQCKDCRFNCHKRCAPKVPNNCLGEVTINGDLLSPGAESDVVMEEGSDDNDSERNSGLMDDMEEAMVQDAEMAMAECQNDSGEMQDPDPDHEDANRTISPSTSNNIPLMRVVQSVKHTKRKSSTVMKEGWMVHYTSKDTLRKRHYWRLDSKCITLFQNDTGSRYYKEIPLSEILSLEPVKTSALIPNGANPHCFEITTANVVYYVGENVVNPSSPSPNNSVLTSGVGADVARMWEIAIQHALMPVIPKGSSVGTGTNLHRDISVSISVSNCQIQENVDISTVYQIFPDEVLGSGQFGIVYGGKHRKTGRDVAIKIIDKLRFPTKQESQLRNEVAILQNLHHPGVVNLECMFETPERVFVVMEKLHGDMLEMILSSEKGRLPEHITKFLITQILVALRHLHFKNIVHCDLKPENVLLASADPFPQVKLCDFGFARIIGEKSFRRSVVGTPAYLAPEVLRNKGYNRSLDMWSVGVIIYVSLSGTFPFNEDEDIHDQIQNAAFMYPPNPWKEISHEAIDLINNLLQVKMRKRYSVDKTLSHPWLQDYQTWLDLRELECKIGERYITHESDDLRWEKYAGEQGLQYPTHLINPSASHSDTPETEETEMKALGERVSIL
Wee1 stabilizer – inhibitors of human Wee1 degradation | P30291 | HeLa Luc-Wee1K328M stability, luciferase luminescence; 100% = proteasome inhibitor MG132 effect | reporter increase, % at 5 µM | 220,000 compounds, 1.2% hits | AID 1321;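 active means activation above the mean of all tested compounds plus 3 SD, set per screening run, cut at about 8.8% in these data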;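 further: cells exposed to compound for 20 h before luminescence read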
Rad51 HR inh – Rad51 (human) homologous recombination inhibition. hRad51 DNA strand exchange, fluorescence dequenching. inhibition, % at 10 µM. Q06609. 200,000 compounds, 0.085% hits;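 active means inhibition above 40% at the single screening dose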
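System: human Rad51 nucleoprotein filaments preassembled on unlabelled ssDNA. Reagent: labelled 47-mer dsDNA for strand exchange. Schedule: 30-min compound preincubation and 15-min exchange, both room temperature. Measured by: FRET fluorescence dequenching, excitation 485 nm, emission 520 nm. Read-out: Fluorescence-based percent inhibition, control- and blank-normalised. Benchmarks: plate controls and plate blanks.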
L major viab – Leishmania major promastigote growth inhibition. inhibition, % at 10 µM. AID 1063. 200,000 compounds, 9% hits. Leishmania major promastigotes, resazurin fluorescence viability;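 further: promastigotes grown with compound for 44 hours at 28 °C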
Hits are given with their value; i = inactive; nt = no result given. Sampled rows, rich in hits. Any-hit rate of the full collection: about 12%. Unless noted, no stated cut-off is given here; in the data, active means inhibition above about 50%; inactive means the rest.

SMILES	Arbovirus anti	CHOP inh	PKD1 inh	Wee1 stabilizer	Rad51 HR inh	L major viab
CNCc1cc(Br)c(OCC(=O)Nc2ccccc2OC)c(OC)c1	i	i	i	i	i	99.8
O=C1CCN(Cc2nc(-c3ccc(Cl)cc3)no2)CCN1	i	i	i	i	i	i
O=[N+]([O-])c1cccc(-c2nc(NCc3ccccc3)c3ccccc3n2)c1	i	i	i	i	nt	58.4
Cc1ccc(C2CC(=O)NC(SCc3ccccc3)=C2C#N)cc1 (stereo unspecified)	i	i	i	i	i	61.4
O=C1c2ccccc2C(=O)N1SC1CCCCC1	i	72	i	i	i	i
O=C(CSc1nnc(Cc2cccs2)n1Cc1ccco1)Nc1cc(Cl)cc(Cl)c1	i	82	i	i	i	i
NS(=O)(=O)c1ccc(CCNC(=O)c2ccc3ccccc3n2)cc1	i	i	i	i	i	i
Cc1ccc(/C=N/Nc2cccc(C(=O)O)c2)s1	i	80	i	i	i	i
CC1CCc2nc(NC(=O)c3ccco3)sc2C1 (stereo unspecified)	i	71	i	i	i	i
Cc1[nH]n(-c2ccccc2)c(=O)c1/C=N/Nc1nncc(-c2ccccc2)n1	i	77	i	i	i	100
Cc1cc2sc3nc(=O)n(-c4ccccc4)c(=O)n3c2cc1C	nt	i	nt	i	i	nt
Cc1ccc2nc(-c3ccc(NC(=O)Cc4cccs4)cc3)[nH]c2c1	i	79	i	10	i	i
CCC(=O)Nc1cc(OC)c(NC(=O)c2ccccc2)cc1OC	i	i	i	i	i	77
CCN(CC)S(=O)(=O)c1ccc(Cl)c(NC(=O)COc2ccc(OC)cc2)c1	i	i	i	i	i	i
CCNC(=S)N/N=C/c1cccs1	i	i	i	i	i	100
O=C(OCCNc1nc(-c2ccccc2)nc2ccccc12)c1ccncc1	i	i	i	i	i	72
COc1ccc(/C=C/C(=O)Oc2cc(C)[nH]c(=O)c2[N+](=O)[O-])cc1OC	i	i	i	i	i	i
O=C(c1nc2ncccn2n1)N1CCN(c2ccc(F)cc2)CC1	i	i	i	i	i	i
NC(=O)c1nsc(C(=O)N(CC(=O)NC2CCCC2)Cc2ccc3c(c2)OCO3)c1N	i	i	i	i	i	i
Cc1ccc(C(C)C)c(OCc2ccc(C(=O)N/N=C/c3ccc(O)c(O)c3)cc2)c1	i	84	i	i	i	100
S=C(NCc1ccco1)NCC(c1ccco1)N1CCCCC1 (stereo unspecified)	i	i	i	i	nt	i
CCn1c(SCC(=O)N/N=C/c2c[nH]c3ccccc23)nnc1-c1ccc(C(C)(C)C)cc1	i	i	i	i	i	i
O=C(Cc1ccc(F)cc1)N1CCN=C1SCc1ccc([N+](=O)[O-])cc1	i	i	i	i	i	i
Clc1ccccc1OCCN1CCCCC1	i	i	i	i	i	88
CCCCOC(=O)c1ccc(NC(=O)C(=O)NCc2ccco2)cc1	i	i	i	i	i	i
SMILES	Arbovirus anti	CHOP inh	PKD1 inh	Wee1 stabilizer	Rad51 HR inh	L major viab
COc1ccccc1CNC(=S)Nc1ccc2nc(N3CCN(C)CC3)cc(C)c2c1	i	i	i	i	i	100
Cn1c(=O)c(C(=O)COC(=O)c2cc(-c3ccccc3)nc3ccccc23)c(N)n(Cc2ccccc2)c1=O	i	i	i	i	nt	100
COc1ccc2nc(C(F)(F)C(F)(F)F)c(C#N)c(N)c2c1	i	81	i	i	i	i
CCC1(C)Cc2ccccc2-c2nc3n(c(=O)c21)CCS3 (stereo unspecified)	i	i	i	i	nt	i
CCOC(=O)c1c(NC(=O)CN2CCCCC2)sc2c1CCCC2O (stereo unspecified)	i	86	i	i	i	i
N/C(=N\OC(=O)C(c1ccccc1)c1ccccc1)c1ccccn1	i	i	i	i	i	i
Cc1sc2ncnc(SCC(=O)NC(=O)c3cccn3C)c2c1C	i	i	i	i	i	i
O=C(c1cccs1)N1CCN(C2CCCCC2)CC1	i	i	i	i	i	83
O=C(NC(=S)NNC(=O)c1cnccn1)c1ccc(Cl)cc1	nt	i	nt	i	i	nt
CCCCNCCCOc1cc(Cl)ccc1Cl	i	i	i	i	nt	98
COCc1cc(CN2CCCC(C(=O)c3cccc(C(F)(F)F)c3)C2)ccc1OC (stereo unspecified)	i	i	i	i	i	92
CC(NC(=O)Cn1ncc(Cl)c(Cl)c1=O)C12CC3CC(CC(C3)C1)C2 (stereo unspecified)	i	109.4	i	i	i	100.3
CCOc1cc(C)c(C(C)C)cc1S(=O)(=O)n1ccc(C)n1	i	77	i	i	i	i
O=C(Nc1ncccn1)c1ccc([N+](=O)[O-])o1	i	i	i	i	nt	i
C=C(C)CN1CCN(S(=O)(=O)c2ccc(C)c(N(C)S(=O)(=O)c3ccc(C)cc3)c2C)CC1	i	i	i	i	i	98
S=C(NCc1ccco1)N1CCN(C(c2ccccc2)c2ccccc2)CC1	i	72	i	i	i	i
Nc1ccccc1Oc1ccc2ccccc2c1	i	i	i	i	i	i
NCCS(=O)(=O)O	nt	i	nt	nt	i	nt
Cc1ccc(CSCC(=O)Nc2ccc3c(c2)OCO3)cc1	i	i	i	i	i	i
COC(=O)C1=C(N)OC2=C(C(=O)CC(C)(C)C2)C1c1ccccc1OCC#N (stereo unspecified)	i	i	i	i	i	i
Cc1c(N2CCCC2)cc2c(c1NC(=O)c1ccccc1Cl)C(C)(C)CC2(C)C	nt	i	nt	i	i	nt
COc1cccc(-n2c(SCC(=O)NCc3ccco3)nnc2-c2c[nH]c3ccccc23)c1	i	i	i	i	i	98.4
COc1ccc(S(=O)(=O)NCc2cc(-c3ccccc3Cl)no2)cc1	i	i	i	i	i	i
CC[n+]1c(/C=C/Nc2ccccc2)sc2ccccc21	i	i	i	i	i	99
S=C(c1ccc(Cl)cc1)N1CCN(Cc2ccccc2)CC1	i	i	i	i	i	i
SMILES	Arbovirus anti	CHOP inh	PKD1 inh	Wee1 stabilizer	Rad51 HR inh	L major viab
COCCCN=Cc1c(C)[nH]n(-c2ccc(Br)cc2Br)c1=O	i	i	i	i	i	i
COc1cc2cc(CN(CCc3cccc(C)c3)C(=S)NCCCN(C)C)c(=O)[nH]c2cc1OC	i	i	i	i	nt	52.1
Cc1cccc(Nc2nnc(SCC(=O)NCc3cccs3)s2)c1C	i	i	i	i	i	58
Cc1csc(C2=C(O)CN(CCc3ccccc3)C2=N)n1	i	i	i	i	i	99
Cc1cccc(C(=O)O/N=C(\N)c2cccc([N+](=O)[O-])c2)c1	i	i	i	i	i	i
CC(C)C1C(c2ccccc2)N(C)C(c2ccccc2)CC1(O)c1ccccc1 (stereo unspecified)	i	73	i	i	i	i
